Results: ChEMBL document CHEMBL4425110, “ICI 56,780 Optimization: Structure-Activity Relationship Studies of 7-(2-Phenoxyethoxy)-4(1H)-quinolones with Antimalarial Activity” (J Med Chem, 2016)
Calls of active or inactive are those of the source. The rule behind the calls is not given here.

Columns and labels:
Plasmodium falciparum [1] = experiment: Antimalarial activity against Plasmodium falciparum W2; type: functional, organism-based
Plasmodium falciparum [2] = experiment: Antimalarial activity against Plasmodium falciparum TM90-C2B; type: functional, organism-based
Plasmodium berghei [3] = experiment: Antimalarial activity against Plasmodium berghei; type: functional, organism-based
Summary of the method: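 In vitro liver-stage (exoerythrocytic) assay against P. berghei; the value is the EC50 (nM).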

J774 = experiment: Cytotoxicity against mouse J774 cells; type: cell-based
Plasmodium falciparum [4] = experiment: Resistance index, ratio of EC50 for Plasmodium falciparum TM90-C2B to EC50 for Plasmodium falciparum W2; type: functional
[5] = Liver blood index, ratio of EC50 for Plasmodium falciparum W2 to EC50 for Plasmodium berghei; type: functional
Summary of the method: (§1)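 Liver-stage EC50 measured in vitro against P. berghei. Liver blood index is the blood-stage EC50 divided by the P. berghei EC50, using either W2 or TM90-C2B as the blood-stage strain.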

[6] = Liver blood index, ratio of EC50 for Plasmodium falciparum TM90-C2B to EC50 for Plasmodium berghei; type: functional; summary of the method: as §1
Plasmodium berghei [7] = experiment: Antimalarial activity against Plasmodium berghei infected in mouse assessed as inhibition of parasitemia at 50 mg/kg, po administered as single dose measured on day 3 post drug exposure relative to untreated control; type: functional; settings: 72 h
Summary of the method: (§2)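 Two infected mice per compound were each given a single oral dose of 50 mg/kg, suspended in PEG400, on day 1 post-exposure. Parasitemia was assessed on days 3 and 6 post-exposure.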

Plasmodium berghei [8] = experiment: Antimalarial activity against Plasmodium berghei infected in mouse assessed as inhibition of parasitemia at 50 mg/kg, po administered as single dose measured on day 6 post drug exposure relative to untreated control; type: functional; settings: 144 h; summary of the method: as §2
Plasmodium berghei [9] = experiment: Antimalarial activity against GFP expressing Plasmodium berghei infected in mouse assessed as inhibition of parasitemia at 10 mg/kg, po administered on days 3, 4 and 5 and measured on day 6 post drug exposure by Giemsa staining based modified Thompson test; type: functional; settings: 144 h
Plasmodium berghei [10] = experiment: Antimalarial activity against GFP expressing Plasmodium berghei infected in mouse assessed as average time for mouse death at 10 mg/kg, po administered on days 3, 4 and 5 and measured on day 6 post drug exposure by Giemsa staining based modified Thompson test; type: functional
Plasmodium berghei [11] = experiment: Antimalarial activity against GFP expressing Plasmodium berghei infected in mouse assessed as inhibition of parasitemia at 10 mg/kg, po administered on days 3, 4 and 5 and measured on day 13 post drug exposure by Giemsa staining based modified Thompson test; type: functional, organism-based
[12] = Solubility in pH 6.5 buffer by HPLC based UV spectroscopy; type: physicochemical

| SMILES | EC50 (Plasmodium falciparum [1]) [nM] | EC50 (Plasmodium falciparum [2]) [nM] | EC50 (Plasmodium berghei [3]) [nM] | EC50 (J774) [nM] | Ratio EC50 (Plasmodium falciparum [4]) | Ratio EC50 [5] | Ratio EC50 [6] | inhibition in vivo at 50 mg/kg (Plasmodium berghei [7]) [%] | inhibition in vivo at 50 mg/kg (Plasmodium berghei [8]) [%] | inhibition in vivo at 10 mg/kg (Plasmodium berghei [9]) [%] | Time (Plasmodium berghei [10]) [days] | Activity (Plasmodium berghei [11]) | solubility [12] [µM] |
| --- | --- | --- | --- | --- | --- | --- | --- | --- | --- | --- | --- | --- | --- |
| COC(=O)c1c[nH]c2cc(Oc3ccccc3)ccc2c1=O | 16.6 | 1950 | 110 | 9120 | 117 | 0.15 | 17.7 | 40 | 29.8 |  |  |  |  |
| COC(=O)c1c[nH]c2ccc(OCCc3ccccc3)cc2c1=O | 24.6 | 3050 | 6.97 | 2200 | 124 | 3.53 | 438 | 7.69 | < 1 |  |  |  |  |
| COC(=O)c1c[nH]c2ccc(OCc3ccccc3)cc2c1=O | 11.6 | 1100 | 127 | 7590 |  | 0.091 | 8.66 |  | < 1 |  |  |  |  |
| CCCCc1cc2c(=O)c(I)c(C)[nH]c2cc1OCCOc1ccccc1 | 0.867 | 5.87 |  |  | 6.77 |  |  | 53.9 | 19.6 |  |  |  |  |
| CCCCc1cc2c(=O)c(Br)c(C)[nH]c2cc1OCCOc1ccccc1 | 2.6 | 12.2 | 2.12 | > 10000 | 4.69 | 1.23 | 5.75 | 100 | 49.5 | 61 | 13 | inactive |  |
| COC(=O)c1c[nH]c2cc(OCCCc3ccccc3)ccc2c1=O | 0.711 | > 784 | 5.26 | 1480 | >1100 | 0.14 |  | 69.2 | 47.1 |  |  |  |  |
| CCCCc1ccc2[nH]cc(C(=O)OC)c(=O)c2c1 | 1.58 | 222 | 0.819 | > 20000 | 141 | 1.93 | 271 |  |  |  |  |  |  |
| CCCCc1cc2c(=O)c(C(=O)NC)c[nH]c2cc1OCCOc1ccccc1 | 13.3 | 3980 | 2.87 | > 20000 | 299 | 4.63 | 1390 |  |  |  |  |  |  |
| CCCCc1cc2c(=O)c(C#N)c[nH]c2cc1OCCOc1ccccc1 | 97.2 | 3170 | 6.09 | > 20000 | 32.6 | 15.7 | 521 |  |  |  |  |  |  |
| COC(=O)c1c[nH]c2cc(OCCOc3ccccc3)c(C)cc2c1=O | 2.01 | 499 | 152 | > 20000 | 248 | 0.013 | 3.28 |  |  |  |  |  |  |
| COC(=O)c1c[nH]c2cc(OCCc3ccccc3)ccc2c1=O | 139 | 7740 |  | 17200 | 55.7 |  |  | 60 | < 1 |  |  |  |  |
| CCCCc1cc2c(=O)c(Br)c[nH]c2cc1OCCOc1ccccc1 | 4.64 | 48.7 | 18.7 | 8070 | 10.5 | 0.248 | 2.6 |  |  |  |  |  |  |
| CCCCc1cc2c(=O)c(CC)c[nH]c2cc1OCCOc1ccccc1 | 0.44 | 1.92 | 2.65 | 360 | 4.36 | 0.166 | 0.725 | 69.2 | 17.7 |  |  |  |  |
| CCCCc1cc2c(=O)c(Cl)c(C)[nH]c2cc1OCCOc1ccccc1 | 6.92 | 67.7 | 11.2 | > 10000 | 9.79 | 0.616 | 6.03 |  |  |  |  |  |  |
| COC(=O)c1c[nH]c2cc(OCCOc3ccccc3)c(Cl)cc2c1=O | 9.93 | 617 | 0.063 | > 20000 | 62.1 | 158 | 9790 | < 1 | < 1 |  |  |  |  |
| CCCCc1cc2c(=O)c(C(=O)O)c[nH]c2cc1OCCOc1ccccc1 | 64 | 1110 | 0.267 | > 20000 | 17.3 | 240 | 4160 |  |  |  |  |  |  |
| CCCCc1cc2c(=O)c(C(=O)OC)c[nH]c2cc1OCCOc1ccccc1 | 0.039 | 7.89 | 0.052 | > 20000 | 202 | 0.75 | 152 | 76.9 | 49 | < 1 | 13 |  |  |
| COC(=O)c1c[nH]c2cc(OCCOc3ccccc3)c(OC)cc2c1=O | 6.93 | 11.1 | 17.5 | > 20000 | 1.6 | 0.396 | 0.634 |  |  |  |  |  |  |
| COC(=O)c1c[nH]c2ccc(Cl)cc2c1=O | 614 | 82200 | 46.6 | > 20000 | 134 | 13.2 | 1760 |  |  |  |  |  |  |
| O=C1C(O)=C([C@H]2CC[C@H](c3ccc(Cl)cc3)CC2)C(=O)c2ccccc21 [ATOVAQUONE] |  |  |  |  |  |  |  |  |  |  | 30 |  |  |
| CCc1cc2c(=O)c(C(=O)OC)c[nH]c2cc1OCCOc1ccccc1 | 0.461 | 65.3 | 0.737 | > 20000 | 142 | 0.626 | 88.6 |  |  |  |  |  |  |
| COC(=O)c1c[nH]c2cc(OCCOc3ccccc3)c(Br)cc2c1=O | 4.47 | 847 | 0.336 | > 20000 | 189.5 | 13.3 | 2520 |  |  |  |  |  |  |
| CCCCc1cc2c(=O)cc[nH]c2cc1OCCOc1ccccc1 | 328 | 430 | 5.82 | > 20000 | 1.31 | 56.4 | 73.9 |  |  |  |  |  |  |
| COC(=O)c1c[nH]c2ccc(OCCCc3ccccc3)cc2c1=O | 14.4 | 3670 | 11.1 | 17100 | 255 | 1.3 | 331 | 76.9 | < 1 |  |  |  |  |
| CCCCc1cc2c(=O)c(C(=O)N(C)C)c[nH]c2cc1OCCOc1ccccc1 | 56.7 | > 6120 | 122 | 15300 | >108 | 0.46 | > 27.7 |  |  |  |  |  |  |
| CCCCc1cc2c(=O)c(C(=O)NCCO)c[nH]c2cc1OCCOc1ccccc1 | 253 | 5890 | 12.8 | > 20000 | 23.3 | 19.8 | 460 | 40 | < 1 |  |  |  | > 20 |
